Values after ≈ are worked out from the molar mass of the structure shown.
Assays:
Staphylococcus aureus [1] = assay: Antimicrobial activity against methicillin-resistant Staphylococcus aureus Ho 4536-0367 with heterozygous 23S rRNA G2576U mutation; type: functional
Summary of the method: (§1)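 MIC by CLSI agar dilution. Resistant clinical enterococcal and S. aureus isolates came mostly from UK patients, a few from Brazil and Austria. Laboratory mutants were selected from clinical isolate ST/02/2121, RN4220 and hypermutable RN4220ΔmutS. Selection used serial broth passage with linezolid rising arithmetically from 0.5 to 10 μg/ml, then repeated subculture on agar with 10 μg/ml linezolid.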

Staphylococcus aureus [2] = assay: Antimicrobial activity against methicillin-resistant Staphylococcus aureus Ho 4280-0256 with heterozygous 23S rRNA G2576U mutation; type: functional; summary of the method: as §1
Staphylococcus aureus [3] = assay: Antimicrobial activity against methicillin-resistant Staphylococcus aureus Ho 4536-0368 with heterozygous 23S rRNA G2576U mutation; type: functional; summary of the method: as §1
Staphylococcus aureus [4] = assay: Antimicrobial activity against methicillin-resistant Staphylococcus aureus Ho 4280-0257 with heterozygous 23S rRNA G2576U mutation; type: functional; summary of the method: as §1
Staphylococcus aureus [5] = assay: Antimicrobial activity against methicillin-resistant Staphylococcus aureus Ho 4280-0258 with heterozygous 23S rRNA G2576U mutation; type: functional; summary of the method: as §1
Staphylococcus aureus [6] = assay: Antimicrobial activity against methicillin-resistant Staphylococcus aureus B2 with heterozygous 23S rRNA G2576U mutation; type: functional; summary of the method: as §1
Staphylococcus aureus [7] = assay: Antimicrobial activity against Staphylococcus aureus RN4220; type: functional; summary of the method: as §1
Staphylococcus aureus [8] = assay: Antimicrobial activity against Staphylococcus aureus RN4220 with 23S rRNA G2447T mutation; type: functional; summary of the method: as §1
Staphylococcus aureus [9] = assay: Antimicrobial activity against Staphylococcus aureus RN4220 with 23S rRNA G2576U mutation; type: functional; summary of the method: as §1
Staphylococcus aureus [10] = assay: Antimicrobial activity against Staphylococcus aureus RN4220 deltamutS with 23S rRNA G2576U mutation; type: functional; summary of the method: as §1
Staphylococcus aureus [11] = assay: Antimicrobial activity against Staphylococcus aureus RN4220 deltamutS revertant with 23S rRNA G2576U mutation; type: functional; summary of the method: as §1
Staphylococcus aureus [12] = assay: Antimicrobial activity against Staphylococcus aureus RN4220 deltamutS with 23S rRNA G2576U and A2503G mutation; type: functional; summary of the method: as §1
Staphylococcus aureus [13] = assay: Antimicrobial activity against Staphylococcus aureus ST/02/2121; type: functional; summary of the method: as §1
Staphylococcus aureus [14] = assay: Antimicrobial activity against Staphylococcus aureus ST/02/2121 with 23S rRNA T2504C mutation; type: functional; summary of the method: as §1
Staphylococcus aureus [15] = assay: Antimicrobial activity against Staphylococcus aureus ST/02/2121 with 23S rRNA G2447T mutation; type: functional; summary of the method: as §1
Staphylococcus aureus [16] = assay: Antimicrobial activity against Staphylococcus aureus RN4220 deltamutS; type: functional; summary of the method: as §1
Enterococcus faecalis [17] = assay: Antimicrobial activity against Enterococcus faecalis Ho 4450-0446 with heterozygous 23S rRNA G2576U mutation; type: functional; summary of the method: as §1
Enterococcus faecalis [18] = assay: Antimicrobial activity against Enterococcus faecalis 1 L2 with heterozygous 23S rRNA G2576U mutation; type: functional; summary of the method: as §1
Enterococcus faecalis [19] = assay: Antimicrobial activity against Enterococcus faecalis 25 with heterozygous 23S rRNA G2576U mutation; type: functional; summary of the method: as §1
Enterococcus faecalis [20] = assay: Antimicrobial activity against Enterococcus faecalis 37 with heterozygous 23S rRNA G2576U mutation; type: functional; summary of the method: as §1
Enterococcus faecalis [21] = assay: Antimicrobial activity against Enterococcus faecalis 45 with heterozygous 23S rRNA G2576U mutation; type: functional; summary of the method: as §1
Enterococcus faecalis [22] = assay: Antimicrobial activity against Enterococcus faecalis 9 with heterozygous 23S rRNA G2576U mutation; type: functional; summary of the method: as §1
Enterococcus faecium [23] = assay: Antimicrobial activity against Enterococcus faecium Ho 5114-0276 with heterozygous 23S rRNA G2576U mutation; type: functional; summary of the method: as §1
Enterococcus faecium [24] = assay: Antimicrobial activity against Enterococcus faecium 28 with heterozygous 23S rRNA G2576U mutation; type: functional; summary of the method: as §1
Enterococcus faecium [25] = assay: Antimicrobial activity against Enterococcus faecium 44 with heterozygous 23S rRNA G2576U mutation; type: functional; summary of the method: as §1
Enterococcus faecium [26] = assay: Antimicrobial activity against Enterococcus faecium Ho 4418-0062 with heterozygous 23S rRNA G2576U mutation; type: functional; summary of the method: as §1
Enterococcus faecium [27] = assay: Antimicrobial activity against Enterococcus faecium 18 with heterozygous 23S rRNA G2576U mutation; type: functional; summary of the method: as §1
Enterococcus faecium [28] = assay: Antimicrobial activity against Enterococcus faecium 31 with heterozygous 23S rRNA G2576U mutation; type: functional; summary of the method: as §1
Enterococcus faecium [29] = assay: Antimicrobial activity against Enterococcus faecium 16 with homozygous 23S rRNA G2576U mutation; type: functional; summary of the method: as §1
Enterococcus faecium [30] = assay: Antimicrobial activity against Enterococcus faecium 34 with homozygous 23S rRNA G2576U mutation; type: functional; summary of the method: as §1
Enterococcus faecium [31] = assay: Antimicrobial activity against Enterococcus faecium Ho 4136-0042; type: functional; conditions: in the assay text read “H0 4136-0043” for “Ho 4136-0042”
Summary of the method: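 MIC by CLSI agar dilution against a clinical enterococcal isolate. The isolates were either linezolid-susceptible UK clinical isolates (about 100 per group) or among 23 linezolid-resistant clinical enterococci and S. aureus, mostly from UK patients, with a few from Brazil and Austria.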

Enterococcus faecium [32] = assay: Antimicrobial activity against Enterococcus faecium 3 with heterozygous 23S rRNA G2576U mutation
Enterococcus faecium [33] = assay: Antimicrobial activity against Enterococcus faecium 2 L1 with homozygous 23S rRNA G2576U mutation

Row | SMILES | MIC (Staphylococcus aureus [1]) | MIC (Staphylococcus aureus [2]) | MIC (Staphylococcus aureus [3]) | MIC (Staphylococcus aureus [4]) | MIC (Staphylococcus aureus [5]) | MIC (Staphylococcus aureus [6]) | MIC (Staphylococcus aureus [8]) | MIC (Staphylococcus aureus [9]) | MIC (Staphylococcus aureus [10]) | MIC (Staphylococcus aureus [11]) | MIC (Staphylococcus aureus [12]) | MIC (Staphylococcus aureus [14]) | MIC (Staphylococcus aureus [15]) | MIC (Enterococcus faecalis [18]) | MIC (Enterococcus faecalis [19]) | MIC (Enterococcus faecalis [20]) | MIC (Enterococcus faecalis [21]) | MIC (Enterococcus faecalis [22]) | MIC (Enterococcus faecium [23]) | MIC (Enterococcus faecium [24]) | also measured
1 | CC(=O)NC[C@H]1CN(c2ccc(N3Cc4cn(C)nc4C3)c(F)c2)C(=O)O1 | 2 µg/mL (≈ 5.36 µM) | 4 µg/mL (≈ 10.7 µM) | 8 µg/mL (≈ 21.4 µM) | 8 µg/mL (≈ 21.4 µM) | 8 µg/mL (≈ 21.4 µM) | 8 µg/mL (≈ 21.4 µM) | 8 µg/mL (≈ 21.4 µM) | 4 µg/mL (≈ 10.7 µM) | 8 µg/mL (≈ 21.4 µM) | 8 µg/mL (≈ 21.4 µM) | 8 µg/mL (≈ 21.4 µM) | 8 µg/mL (≈ 21.4 µM) | 4 µg/mL (≈ 10.7 µM) | 16 µg/mL (≈ 42.9 µM) | 16 µg/mL (≈ 42.9 µM) | 8 µg/mL (≈ 21.4 µM) | 8 µg/mL (≈ 21.4 µM) | 16 µg/mL (≈ 42.9 µM) | 2 µg/mL (≈ 5.36 µM) | 8 µg/mL (≈ 21.4 µM) | MIC (Staphylococcus aureus [7]): 0.5 µg/mL (≈ 1.34 µM); MIC (Staphylococcus aureus [13]): 1 µg/mL (≈ 2.68 µM); MIC (Staphylococcus aureus [16]): 0.5 µg/mL (≈ 1.34 µM); MIC (Enterococcus faecalis [17]): 2 µg/mL (≈ 5.36 µM); MIC (Enterococcus faecium [25]): 4 µg/mL (≈ 10.7 µM); MIC (Enterococcus faecium [26]): 16 µg/mL (≈ 42.9 µM); MIC (Enterococcus faecium [27]): 8 µg/mL (≈ 21.4 µM); MIC (Enterococcus faecium [28]): 8 µg/mL (≈ 21.4 µM); MIC (Enterococcus faecium [29]): 16 µg/mL (≈ 42.9 µM); MIC (Enterococcus faecium [30]): 32 µg/mL (≈ 85.7 µM); MIC (Enterococcus faecium [31]): 16 µg/mL (≈ 42.9 µM); MIC (Enterococcus faecium [32]): 16 µg/mL (≈ 42.9 µM); MIC (Enterococcus faecium [33]): 32 µg/mL (≈ 85.7 µM)
2 | CC(=O)NC[C@H]1CN(c2ccc(N3CCOCC3)c(F)c2)C(=O)O1 [LINEZOLID] | 8 µg/mL (≈ 23.7 µM) | 16 µg/mL (≈ 47.4 µM) | 32 µg/mL (≈ 94.9 µM) | 32 µg/mL (≈ 94.9 µM) | 32 µg/mL (≈ 94.9 µM) | 32 µg/mL (≈ 94.9 µM) | 16 µg/mL (≈ 47.4 µM) | 16 µg/mL (≈ 47.4 µM) | 16 µg/mL (≈ 47.4 µM) | 16 µg/mL (≈ 47.4 µM) | 32 µg/mL (≈ 94.9 µM) | 16 µg/mL (≈ 47.4 µM) | 16 µg/mL (≈ 47.4 µM) | 32 µg/mL (≈ 94.9 µM) | 32 µg/mL (≈ 94.9 µM) | 32 µg/mL (≈ 94.9 µM) | 32 µg/mL (≈ 94.9 µM) | 64 µg/mL (≈ 190 µM) | 8 µg/mL (≈ 23.7 µM) | 16 µg/mL (≈ 47.4 µM) | MIC (Enterococcus faecium [25]): 16 µg/mL (≈ 47.4 µM); MIC (Enterococcus faecium [26]): 32 µg/mL (≈ 94.9 µM); MIC (Enterococcus faecium [27]): 32 µg/mL (≈ 94.9 µM); MIC (Enterococcus faecium [28]): 32 µg/mL (≈ 94.9 µM); MIC (Enterococcus faecium [29]): 64 µg/mL (≈ 190 µM); MIC (Enterococcus faecium [30]): 64 µg/mL (≈ 190 µM); MIC (Enterococcus faecium [31]): 64 µg/mL (≈ 190 µM); MIC (Enterococcus faecium [32]): 64 µg/mL (≈ 190 µM); MIC (Enterococcus faecium [33]): 64 µg/mL (≈ 190 µM)

Reference: ChEMBL document CHEMBL1142093, “In vitro activity of the oxazolidinone RWJ-416457 against linezolid-resistant and -susceptible staphylococci and enterococci” (2007)
